Compound activity deposited in PubChem BioAssay by several laboratories.
MT stabilize HCS: stabilizes microtubules in HeLa cells; HeLa tubulin immunostaining HCS, 24 h; share of cells brighter than vehicle mean+2SD; % tubulin-high responders, % at 10 µM; 200,000 tested, 0.83% active; AID 2205;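 active = plate Z-score above 3 for both tubulin-high and condensed-nucleus cell shares, with cell loss under 80%, at 10 µM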;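 note: anti alpha tubulin signal scored within the nucleus-defined area of each cell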
bCat nuc transl: modulators of beta-catenin nuclear translocation; nuclear translocation activity, % at 5 µM; HeLa beta-catenin nuclear translocation, immunofluorescence imaging; 190,000 tested, 0.3% active;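 active = nuclear translocation activity above 50% at 5 µM, with a well cell count of 50 or more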;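 note: per-cell ratio of nuclear to cytoplasmic median beta-catenin stain intensity; plate controls were DMSO negative control for no effect and GSK-3 inhibitor IX positive control for full effect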
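System: HeLa cells, endogenous beta-catenin; compound dosing: 5 µM primary single dose, 0.1% DMSO, 0.02–20 µM confirmation series; incubation: 24 h compound exposure at 37°C, 5% CO2; signal: beta-catenin immunofluorescence imaging with DAPI; evaluation: % activation, nuclear-to-cytoplasmic median beta-catenin signal ratio per cell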
CHOP inh: blocks CHOP induction under ER stress; CHO-K1 CHOP-promoter luciferase, tunicamycin-induced, 15-18 h; inhibition, % at 10 µM; 220,000 tested, 3.8% active;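 active = compounds that reduced the stress-induced luciferase reporter signal by more than about 70% of percent inhibition, limit read from the data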;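 note: 0% = tunicamycin plus vehicle and 100% = wells without tunicamycin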
Autophagy mod: alters autophagy in cells; 190,000 tested, 0.98% active; calls only at 10 µM (by protocol); MEF GFP-LC3 puncta imaging; test concentration mostly 10 µM;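 active = percentage of spot-positive cells more than 3 SD above its plate mean, without a fluorescence outlier flag or 80% toxicity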;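 note: spot-positive cell cutoff set from DMSO-treated cells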
L major viab: Leishmania major promastigote growth inhibition | inhibition, % at 10 µM | AID 1063 | 200,000 tested, 9% active | Leishmania major promastigotes, resazurin fluorescence viability; in the data active = inhibition above about 50%;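 note: promastigotes grown with compound for 44 hours at 28 °C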
Dynein transport: dynein cargo transport inhibition | 220,000 tested, 0.47% active | AID 1381 | z-score, hits read low | 3617.4 mouse cells, GR-EGFP nuclear translocation imaging; test concentration mostly 20 µM; stimulated with dexamethasone, 1 µM; active compounds read low;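 active = plate z-score of nuclear minus cytoplasmic receptor signal below a set negative limit, without overly bright fluorescence or cell loss, cut at about -3.5 in these data, passing the limit was not always enough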;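 note: z-score of nuclear minus cytoplasmic ring GR-EGFP intensity difference per well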
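Buffer or medium – tet-free medium with charcoal-stripped serum · Signal – automated 10x imaging of fixed Hoechst-stained cells · Also added – dexamethasone agonist, 1.0 µM final, for 30 min · Incubation – induction 48 h, compound 1 h, agonist 30 min · Read-out – GR-EGFP nuclear translocation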
Active calls of the source: *; i = inactive; . = not tested or not shown; + = active, no number. In the library only some 12% were active in any assay of this set; here they are far more common.

SMILES	MT stabilize HCS	bCat nuc transl	CHOP inh	Autophagy mod	L major viab	Dynein transport
O=C(CSc1nnnn1-c1cccc2c1CCCC2)N1CCCCC1	4	-2	28	i	7	0.87
CCCCN(CC)c1nc(N)c2c(N)nc(OCC)cc2c1C#N	2	-9	95*	i	11	-1.1
CCn1c(=O)c2c(nc(SCc3ccccn3)n2C)n(C)c1=O	2	-1	4	i	-8	0.29
C/C(=N\Nc1cc(C)nc(-c2ccccc2O)n1)c1ccccc1O	.	1	40	.	.	-0.31
CN1CC=C2C(C#N)=C(N)C(C#N)(C#N)C(c3cccc(Cl)c3Cl)C2C1 (centres undefined)	3	1	-2	+	17	-1.9
Oc1ccc(/C=C/c2nc(-c3ccccc3O)n(-c3ccccc3)n2)cc1	1	-1	90*	i	18	0.061
CCOC(=O)C(=CNc1ccc(-c2ccco2)c(Cl)c1)C(=O)OCC	.	1	3	.	.	-0.081
CCOc1ccccc1C1C(C(=O)Nc2ccccc2OC)=C(C)Nc2nnnn21 (centres undefined)	2	.	49	i	9	-0.59
N#CC1=C(N)Oc2c(ccc3cccnc23)C1c1ccccc1 (centres undefined)	.	3	-8	.	.	0.13
O=C(Nc1cccc(N2C(=O)C3C4C=CC(C4)C3C2=O)c1)c1cccs1 (centres undefined)	1	-2	12	i	-3	-0.13
CSc1cccc(NC(=S)NCCCN2CCN(c3ccc(F)cc3)CC2)c1	2	-3	7	i	57*	0.77
Clc1ccc(-n2ncc3c(N4CCCCCC4)ncnc32)cc1	3	-4	84*	i	-4	0.15
COc1cccc(CC(Cc2nc3ccccc3[nH]2)c2nc3ccccc3[nH]2)c1 (centres undefined)	2	0	-27	i	69*	-0.54
CCCn1nnc(NCc2ccc(OCc3cccs3)c(OC)c2)n1	3	1	-15	i	5	-0.64
CCCNc1nc(N2CCCC2)nc(N2CCCC2)n1	1	0	6	i	89*	-1.1
O=C(NC12CC3CC(CC(C3)C1)C2)c1ccccc1O	3	-1	77*	i	50*	0.34
COCCNC(=S)Nc1ccccc1Cc1ccccc1	5	0	10	i	2	-0.39
CN(Cc1ccccc1)C(=O)Cn1c(=O)oc2cc(S(=O)(=O)NCc3ccccc3)ccc21	7	4	63	i	-6	-0.25
CCOC(=O)Cn1ccc(-c2ccccc2)c(C#N)c1=O	2	-3	-4	i	-3	0.38
CCOC(=O)c1sc(C(=O)OCC)c(OCCO)c1OCCO	6	-3	-25	i	-10	-0.28
C/C(=N\NC(N)=S)C1C2C3CC4C5CC(C42)C1C53 (centres undefined)	7.4*	0	44	i	100*	-1.5
CC1=CC(C)C2(CO)COC(c3ccc(O)cc3)C1C2C (centres undefined)	2	-2	7	i	6	0.95
Cc1nc(CSc2ccccc2)cc(=O)[nH]1	4	-2	-2	i	-8	1.7
COC(=O)N/N=C\c1cc2c(cc1Br)OCO2	3	1	26	i	0	-0.5
COc1ccc(NC(=O)c2cc(-c3ccccc3)nc3c2c(C)nn3-c2ccccc2)c(OC)c1	3	-6	31	i	84*	0.095
SMILES	MT stabilize HCS	bCat nuc transl	CHOP inh	Autophagy mod	L major viab	Dynein transport
O=C(C(=O)N1CCN(c2cccc(Cl)c2)CC1)N1CCCCC1	5	-1	4	i	6	2.7
CNc1nc(Nc2ccc(Br)cc2)nc(N)c1[N+](=O)[O-]	5	-5	42	i	50*	-0.73
CN1CCC(OC(=O)COc2ccccc2)CC1	3	-3	-2	i	-1	1.4
Clc1cccc(OCCN2CCN(CCOc3cccc(Cl)c3)CC2)c1	4	2	62	i	99*	3.4
Cc1ccccc1N(C(=O)Cn1nnc(-c2cccs2)n1)C(C(=O)NCCC(C)C)c1ccco1 (centres undefined)	3	0	6	i	19	-0.58
CCOc1ccc(NC(=S)N(CCCN2CCCC2)Cc2cccn2Cc2ccc(Cl)cc2)cc1	2	-1	23	i	100*	0.75
Cc1ccc(C)c(NC(=O)c2ccccc2NS(=O)(=O)c2cc([N+](=O)[O-])ccc2C)c1	4	1	74*	i	63*	-0.36
COc1cc(NC(=O)CSc2nccc(C)n2)c(C)cc1[N+](=O)[O-]	3	-5	20	i	1	0.64
CCC(CC)NC(=O)COC(=O)c1ccc(NS(=O)(=O)c2ccc3c(c2)OCCO3)cc1	2	2	16	i	2	-0.26
CNC(=S)N1CCC(NC(=O)C(Cc2ccccc2)NC(C)=O)CC1 (centres undefined)	2	0	3	i	-1	0.089
O=C(COc1ccccc1)N/N=C/c1ccc2c(c1)OCO2	5	0	4	i	1	-1.4
CC(=O)Nc1ccc(C(=O)CSc2cc(C)c3cccc(C)c3n2)cc1	2	1	35	i	51*	0.16
Cc1cccc(C)c1-n1c(C)cc(/C=N\Nc2ccc([N+](=O)[O-])cn2)c1C	1	-17	50	+	33	0.19
Cc1ccc(-c2nc(SCC(=O)Nc3cc(S(=O)(=O)N4CCCCC4)ccc3Cl)n[nH]2)cc1	2	1	10	i	58*	-0.96
Cc1ccccc1Cn1c(=O)n(-c2ccccc2)c(=O)c2ccc(C(=O)NCc3ccco3)cc21	3	6	81*	i	-6	-0.78
CCCN1C(=O)/C(=C/c2ccc(N3CCCC3)c(C)c2)NC1=S	2	.	68	+	42	1.8
Cc1cc(C)nc(N2CCC(C(=O)Nc3ccc4c(c3)CCC4)CC2)n1	3	1	82*	i	2	0.86
COCCOC(=O)c1sc2nc[nH]c(=O)c2c1C	4	-1	0	i	-5	0.11
CCS(=O)(=O)N1CCN(c2ccc([N+](=O)[O-])c(NCc3cccnc3)c2)CC1	2	0	-10	i	3	-0.12
CN(C)c1ccc(-c2n(C)c3ccccc3[n+]2C)cc1	1	0	-4	i	100*	-0.73
O=C(NCC1CCCO1)c1ccc2nc(N3CCCCC3)sc2c1 (centres undefined)	4	0	10	i	1	-0.82
Cn1ncc(Cl)c1C(=O)Nc1cccc(Cl)c1	2	-1	1	i	3	0.25
Cc1ccc(CN2CCc3c(OCC(=O)Nc4cccc(C)c4C)cccc3C2=O)cc1	1	-3	27	i	97*	0.78
COc1ccc(S(=O)(=O)N(CC(=O)N2CCN(C)CC2)c2ccccc2)cc1OC	4	-1	-10	i	0	2.5
Cc1ccc(C)c(N2CCN(C(=O)Cc3ccc(-n4c(=O)[nH]c5ccsc5c4=O)cc3)CC2)c1	2	.	-22	i	51*	-0.31
